Variants at the floor of the assay were thinned out.
B1: tRNA (parent)
chain: GUUCCGUUGGCGUAAUGGUAACGCGUCUCCCUCCUAAGGAGAAGACUGCGGGUUCGAGUCCCGUACGGAACG

Variants of: B1
Assay: yeast fitness relative to wild type (ratio to wild type); higher = fitter; tRNA-Arg(CCU), competitive growth, 37 C, YPD
Method in brief: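 Amplicons of the tRNA-Arg(CCU) gene were sequenced, 100-nucleotide paired-end, from the start population and from each end population of a pooled yeast competition. The competition, in six parallel replicates, lasted 24 hours in YPD at 37°C. Fitness relative to wild type was calculated from changes in genotype frequencies. Genotypes had to have ≥ 100 starting reads, and estimates < 0.5 were set to 0.5.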

Compared with GUUCCGUUCGCGUAAUGGUAAGGCGUCUCCCUCCUAAGGAGAAGACUGCGGGUUCGAGUCCUGUAAGGAACG [G9C C22G C62U C66A], GUUCCGUUGGCGUAGUGGUAACGCGUCUCCCUCCUAAGGAGAAGACUGCGGGUUCGAGUCCCGUACCGAACG [A15G G67C] is higher in yeast fitness: at most 0.5 for the first, 0.706 for the second.

GUUCCGUUGGCGUAAUGGUAACGCGUCUCCAUCCUACGGAGAAGACCGCGGGUUCGAGUCCCGUACAGAACG [C31A A37C U47C G67A] and GUUCCGUUGGCAUAAUGGUAACGCGUCUCCCUUCUAAGCAGAAGACUGCGGGUUCGAGUCCCGUAGGGAACG [G12A C33U G39C C66G] cannot be ordered by yeast fitness: at most 0.5 for the first, at most 0.5 for the second.

Compared with GUUUCGUUGGCGUAAUGGUAACGCGUCUCCCUCCUAAGGAGCAGACUGCGGGUUCGAGUCCCGUACGGAACG [C4U A42C], GUUCCGUAGGCGCAAUGGUAACGCGUCUCCCUCCUAAGGAGAAGACUGCGGGUUCGAGUCCCGUAUGGAACG [U8A U13C C66U] is lower in yeast fitness: 0.912 for the first, 0.607 for the second.

First: GUUCCGUUGGCGUAAUGGUAACGCGUCUCCCUCCUAAGGAGAAGACUGCGGGUUCCCGUCCCGUACGGAACG [G56C A57C]
Second: GUCCCGUUGGCGUAAGGGAAACGCGUCUCCCUCCUAAGGAGAUGACUGCGGGUUCGUGUCCCGUACGGAACG [U3C U16G U19A A43U A57U]
The yeast fitness of the first is higher: 0.529 for the first, at most 0.5 for the second.

GUUCCGUUGGAGUGAUGGUAACGCGUCUCCCUCCUAAGGAGACGACUGCGGGUUCGGGCCCCAUACGGAGCG [C11A A14G A43C A57G U59C G63A A70G] and GUUCCGUUGGCGUAAUGGUAACGCGGCUCCCUCCUAAGGAGAAGACUGCGGGUUCGAGUCUCGUACAGAACG [U26G C61U G67A] cannot be ordered by yeast fitness: at most 0.5 for the first, at most 0.5 for the second.

GUUCCGUUGGCGUAAUGGUUACGCGUGUACCUCCUAAGGAGAAGACUGCGGGUUCGGGUCCCGUGCGGAACG [A20U C27G C29A A57G A65G] and GUUCCGUUGGCGUAAUGUUAACGCGUCUCUCUCCUAAGGAGAAGACUGGGGGUUCGAGUCCCGUACGGAACG [G18U C30U C49G] cannot be ordered by yeast fitness: at most 0.5 for the first, at most 0.5 for the second.

Going from GUUCCGUUGGUGUAAUGGAAACGCGUCUCCCUCCUAAGGAGGAGACUGCGGGUUCGAGAUCCGUACGGAACG [C11U U19A A42G U59A C60U] to GUUACGUUGGCGUACUGGUAACGCGUCUCCCUCCUAAGGAGAAGACUGCGGGUUUGAGUCCCGUACGGAACG [C4A A15C C55U], the yeast fitness rises from at most 0.5 to 0.58.

GUUCCGUUGGCGUAGUGGUUACGCGUCUCCCUCCUAAGAAGAAGACUGCGGGUUCGAGUCCCGUACGGCACG [A15G A20U G39A A69C] and GUUCCGUUGACGUAAUGGUAACGCGUCUCCCUCCUAAGGAGAAGACUACGGGUUAGAGUCCCGUACGGAACG [G10A G48A C55A] cannot be ordered by yeast fitness: at most 0.5 for the first, at most 0.5 for the second.

Going from GUUCCGUUGGCGUAAUGGUAACGCGUCUCGCUCCUAAGGAGAAGACUGCGGGUUCGAGUCCCGUACGGAACG [C30G] to GUUCCGUUGGCGUAAUGGUAACGCGUCUCCCUCCUAAGGAGAAGACUGGGGGUUCGAGGCCCGUACGGAACG [C49G U59G], the yeast fitness falls from 0.68 to 0.635.

Compared with GUUCCGUUGGCGUAAUGGUAACGCGUCUCCGUCCUCAGGAGAAGACUGCGGGUUCGAGUCCCGUACGAACCG [C31G A36C G68A A70C], GUUCGGUUGGCGUAAUCGUAACGCGUCUCCCUCCUAAGGAGAUGACUGCGGGUUCGAGUCCCGUACGGCACG [C5G G17C A43U A69C] is higher in yeast fitness: at most 0.5 for the first, 0.596 for the second.

GUUCCGUUGGCGUAAUGGUAACGCGUGUGCCUCCUAAGGUGAAGCCUGCGGGUUCGUGUCCCGUACGGAACG [C27G C29G A40U A45C A57U] and GUUCCGUUCGCGUAAUGGUAAGGCGUCUCCCUCCUAAGGAGAAGACUGCGGGUUCGAGUCCAGUACGGAACG [G9C C22G C62A] cannot be ordered by yeast fitness: at most 0.5 for the first, at most 0.5 for the second.

Going from GUUCCGUUGGCGUAAUGGUAACGCGUCUCCCUCCUAAGGAGAAGACUGCGGGUUCGAGUCCCCUACAGAACG [G63C G67A] to GUUCCGUUGGAGUAAUGGUAGCGCGUCUCCCUCGUAACGAGAAGACUGCGGGUUCGAGUCCGGUACGGCACG [C11A A21G C34G G38C C62G A69C], the yeast fitness falls from 0.692 to at most 0.5.

GUUCCGUUCGCGUAAUGGUAACGCGUCUCACUCCUAAGGAGAAGAAUCCGGGUUCGAGUCCCGUACGGACCG [G9C C30A C46A G48C A70C] and GUUGCGUUGGCGUAAUGGUAACGCGUCUGCCUCCUCUGGCGAAGGCUGCGAGUUCGAGUCCCGUACGGAUCG [C4G C29G A36C A37U A40C A45G G51A A70U] cannot be ordered by yeast fitness: at most 0.5 for the first, at most 0.5 for the second.

Compared with GUUCCGUUGGCGUAAUGGUUACGCGUCUCCCUCUUAAGGAAAAGACUGCGGGUUCGAGUCCCGUACGGAACG [A20U C34U G41A], GUUCCGUUGGCGUCAUGGUAACGUGUCUCCGUCCUUAGGAGAAGACUGCGGGUUCGAGUCCCGUACGGAACG [A14C C24U C31G A36U] is higher in yeast fitness: at most 0.5 for the first, 0.664 for the second.

Going from GUUCCGUUGGCGUGAUGGUAACGCGUCUCCCUCCUACGGAGAAGACUGCGGGUUCGAGUCCCGUACGGAACG [A14G A37C] to GUUCCGUUGGCGUAAUGGUAACGCGUCUCCCUCCUAAGGAGAAGACUGCGGGAUCGAGUCCCGUACGGACCG [U53A A70C], the yeast fitness rises from 0.73 to 0.769.

Compared with GUUCCGUUGGCGUAAUGGCAACGCGGCUCCCUCCUCAGGAGAAGACUGCGGGUUCGAGUCCCGUACGGAACG [U19C U26G A36C], GUUCCGUUGGCGUAAUGGUAACGCGUCUCCUUCCUAAGGAGAAGACUGCGGGUUAGAGUCCCGUACGGAACG [C31U C55A] is higher in yeast fitness: at most 0.5 for the first, 0.749 for the second.

GUUCCGUUGGCGUAAUGGUAACGCGUUUCCCUCCUUAGGAGAAGACUGCGGGUUCGAGUCCCGUACGGCUCG [C27U A36U A69C A70U] and GUUCAGUUGGCGUAAUGGUAACGCGUCUCCCUCCUAAGGAGAAGCGUCCGGGUUCGAGUCCCGCACGGAACG [C5A A45C C46G G48C U64C] cannot be ordered by yeast fitness: at most 0.5 for the first, at most 0.5 for the second.

First: GUUUCGUUAGCGUAAUGGUAACGCGUCUCCCUCUUGAGGAGAAGACUGCGGGUUGGUGUCCCGUACAGAACG [C4U G9A C34U A36G C55G A57U G67A]
Second: GUUCCGUUGGCGUAAUGGUAACCCGUCUCCCUCCUAAGGCGAAGACUGCGGGUUCGAGUCCCGUACGGAACG [G23C A40C]
The yeast fitness of the first is lower: at most 0.5 for the first, 0.666 for the second.

In the case of GUUCCGUUGGCGUAAUGGUAAGGCGUCUCGCUCCUAAGGAGAAGACUGCGGGUUCGAGUCCCGUACGGAUCG [C22G C30G A70U], the yeast fitness is reported as 0.601.

— the RNAGym collection of RNA variant scans (doi:10.1126/science.aae0568)
